Source: ChEMBL document CHEMBL1127860, “Design, synthesis, X-ray analysis, and dopamine receptor-modulating activity of mimics of the "C5" hydrogen-bonded conformation in the peptidomimetic 2-oxo-3(R)-[(2(S)-pyrrolidinylcarbonyl)amino]-1- pyrrolidineacetamide” (J Med Chem, 1994)

Columns and labels:
[1] = target: D(2) dopamine receptor (Bos taurus) (UniProt P20288); test: Binding towards dopamine D2 receptor using [3H]spiroperidol in presence of (Gpp(NH)p)
[2] = target: D(2) dopamine receptor (Bos taurus) (UniProt P20288); test: Binding towards dopamine D2 receptor using [3H]spiroperidol in the absence of (Gpp(NH)p)
[3] = target: D(2) dopamine receptor (Bos taurus) (UniProt P20288); test: Percentage of sites in high affinity form for the agonist in the absence of (Gpp(NH)p; assay type: functional
[4] = target: D(2) dopamine receptor (Bos taurus) (UniProt P20288); test: Percentage of sites in low affinity form for the agonist in the absence of (Gpp(NH)p); assay type: functional
[5] = target: D(2) dopamine receptor (Bos taurus) (UniProt P20288); test: Percentage of sites in low affinity form for the agonist in the presence of (Gpp(NH)p); assay type: functional
[6] = target: D(2) dopamine receptor (Bos taurus) (UniProt P20288); test: Percentage of sites in high affinity form for the agonist in the presence of (Gpp(NH)p); assay type: functional
[7] = target: D(2) dopamine receptor (Bos taurus) (UniProt P20288); test: Tested for the ability to enhance the binding of the dopamine D2 receptor agonist N-propylnorapomorphine (NPA) in the absence of (Gpp(NH)p)
How it was run: (§1)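 High-affinity [³H]NPA (0.05 nM) binding to bovine striatal membranes, 1 h at 22 °C, then GF/B filtration. Compound at 1, 10 or 100 nM, either with 100 μM Gpp(NH)p added directly or after a 2 h, 4 °C preincubation with Gpp(NH)p and washing. Expressed as % of maximal specific binding in Gpp(NH)p-free membranes. Mean ± SEM of five experiments.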

[8] = target: D(2) dopamine receptor (Bos taurus) (UniProt P20288); test: Tested for the ability to enhance the binding of the dopamine D2 receptor agonist N-propylnorapomorphine (NPA) in the presence of (Gpp(NH)p); how it was run: as §1
[9] = Ratio of Rh and RL Inhibitor constants in absence of (Gpp(NH)p)
[10] = Ratio of Rh and RL Inhibitor constants in presence of (Gpp(NH)p)
[11] = target: D(2) dopamine receptor (Bos taurus) (UniProt P20288)
[12] = target: D(2) dopamine receptor (Bos taurus) (UniProt P20288); remark: listed apart in the source

Chain of D(2) dopamine receptor (Bos taurus) (P20288 whole entry): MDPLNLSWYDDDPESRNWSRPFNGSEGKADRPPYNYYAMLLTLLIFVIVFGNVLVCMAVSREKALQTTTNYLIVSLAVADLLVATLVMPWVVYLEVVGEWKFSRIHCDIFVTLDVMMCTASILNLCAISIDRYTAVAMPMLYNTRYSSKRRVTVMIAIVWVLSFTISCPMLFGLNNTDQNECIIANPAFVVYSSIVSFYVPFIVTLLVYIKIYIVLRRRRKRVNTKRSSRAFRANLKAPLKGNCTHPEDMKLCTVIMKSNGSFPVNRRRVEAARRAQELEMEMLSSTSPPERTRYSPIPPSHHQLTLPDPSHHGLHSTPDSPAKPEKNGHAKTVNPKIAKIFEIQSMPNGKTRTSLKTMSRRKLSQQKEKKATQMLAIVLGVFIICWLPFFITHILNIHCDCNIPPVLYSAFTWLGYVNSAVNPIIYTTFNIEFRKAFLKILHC

| SMILES | KH [1] [nM] | KH [2] [nM] | RH [3] [%] | RL [4] [%] | RL [5] [%] | RH [6] [%] | KL [7] [nM] | KL [8] [nM] | Ratio [9] | Ratio [10] | KL [11] [nM] | KL [12] [nM] |
| --- | --- | --- | --- | --- | --- | --- | --- | --- | --- | --- | --- | --- |
| CC1(C)N2CCC[C@H]2C(=O)N1[C@@H]1CCN(CC(N)=O)C1=O | 0.07 | 0.03 | 65 | 34 | 64 | 36 | 61 | 77 | 1.91 | 0.56 | – | – |
| NC(=O)CN1CC[C@@H](N2CC(=O)N3CCC[C@H]3C2=O)C1=O | 0.05 | 0.02 | 65 | 33 | 59 | 42 | – | – | 1.97 | 0.71 | 64 | 56 |
